{
  "source": "ChEMBL document CHEMBL1926676",
  "about": "“Antimalarial β-carboline and indolactam alkaloids from Marinactinospora thermotolerans, a deep sea isolate” (J Nat Prod, 2011)",
  "key": {"[1]": {"test_system": "MDA-MB-231", "experiment": "Cytotoxicity against human MDA-MB-231 cells after 48 hrs by MTT assay", "type": "functional, cell-based", "details": "MDA-MB-231, 48 h", "procedure,_shortened": "(§1)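 Cells grown in RPMI-1640 with 10% FBS, 37 °C, 5% CO2. Seeded at 2 × 10^3 cells per well and left 12 h. Compounds added in DMSO at various concentrations for 48 h. MTT (1 mg/mL in PBS) then added for 4 h at 37 °C. Formazan dissolved in DMSO and absorbance read.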"}, "[2]": {"test_system": "NCI-H460", "experiment": "Cytotoxicity against human NCI-H460 cells after 48 hrs by MTT assay", "type": "functional, cell-based", "details": "NCI-H460, 48 h", "procedure,_shortened": "as §1"}, "[3]": {"test_system": "DU-145", "experiment": "Cytotoxicity against human DU145 cells after 48 hrs by MTT assay", "type": "functional, cell-based", "details": "DU-145, 48 h", "procedure,_shortened": "as §1"}, "[4]": {"test_system": "MCF7", "experiment": "Cytotoxicity against human MCF7 cells after 48 hrs by MTT assay", "type": "functional, cell-based", "details": "MCF7, 48 h", "procedure,_shortened": "as §1"}, "[5]": {"test_system": "HeLa", "experiment": "Cytotoxicity against human HeLa cells after 48 hrs by MTT assay", "type": "functional, cell-based", "procedure,_shortened": "as §1"}, "[6]": {"test_system": "SMMC-7721", "experiment": "Cytotoxicity against human SMMC7721 cells after 48 hrs by MTT assay", "type": "functional, cell-based", "details": "SMMC-7721, 48 h", "procedure,_shortened": "as §1"}, "[7]": {"test_system": "A549", "experiment": "Cytotoxicity against human A549 cells after 48 hrs by MTT assay", "type": "functional, cell-based", "details": "A549, 48 h", "procedure,_shortened": "as §1"}, "[8]": {"test_system": "SW1990", "experiment": "Cytotoxicity against human SW1990 cells after 48 hrs by MTT assay", "type": "functional, cell-based", "details": "SW1990, 48 h", "procedure,_shortened": "as §1"}, "[9]": {"test_system": "Plasmodium falciparum", "experiment": "Antiplasmodial activity against multidrug-resistant Plasmodium falciparum Dd2 assessed as parasitaemia after 72 hrs using SYBR Green 1 staining by fluorescence method", "type": "functional, organism-based", "details": "Dd2, 72 h", "procedure,_shortened": "(§2)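 Blood-stage P. falciparum cultures at 0.2% parasitemia, 2% hematocrit, given serially diluted compound in quadruplicate; 72 h at 37 °C. Lysis buffer with SYBR Green I (0.2 μL/mL) added, 1 h in dark, then relative fluorescence read. IC50 by nonlinear regression of logistic dose-response curves.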"}, "[10]": {"test_system": "Plasmodium falciparum", "experiment": "Antiplasmodial activity against drug-sensitive Plasmodium falciparum 3D7 assessed as parasitaemia after 72 hrs using SYBR Green 1 staining by fluorescence method", "type": "functional, organism-based", "details": "3D7, 72 h", "procedure,_shortened": "as §2"}},
  "note": "pIC50: −log10 of the molar value.",
  "data": [
    {"smiles": "CC(=O)c1nccc2c1[nH]c1ccccc12", "values": [
      {"measurement": "pIC50", "setting": "[1]", "result": "< 4.30"},
      {"measurement": "pIC50", "setting": "[2]", "result": "< 4.30"},
      {"measurement": "pIC50", "setting": "[3]", "result": "< 4.30"},
      {"measurement": "pIC50", "setting": "[4]", "result": "< 4.30"},
      {"measurement": "pIC50", "setting": "[5]", "result": "< 4.30"},
      {"measurement": "pIC50", "setting": "[6]", "result": "< 4.30"},
      {"measurement": "pIC50", "setting": "[7]", "result": "< 4.30"},
      {"measurement": "pIC50", "setting": "[8]", "result": "< 4.30"}
    ]},
    {"smiles": "CC(=O)c1nc(C(=O)NCCc2ccc(O)cc2)cc2c1[nH]c1ccccc12", "values": [
      {"measurement": "pIC50", "setting": "[1]", "result": "< 4.30"},
      {"measurement": "pIC50", "setting": "[2]", "result": "< 4.30"},
      {"measurement": "pIC50", "setting": "[3]", "result": "< 4.30"},
      {"measurement": "pIC50", "setting": "[4]", "result": "< 4.30"},
      {"measurement": "pIC50", "setting": "[5]", "result": "< 4.30"},
      {"measurement": "pIC50", "setting": "[9]", "result": 4.81},
      {"measurement": "pIC50", "setting": "[6]", "result": "< 4.30"},
      {"measurement": "pIC50", "setting": "[7]", "result": "< 4.30"},
      {"measurement": "pIC50", "setting": "[10]", "result": 4.78},
      {"measurement": "pIC50", "setting": "[8]", "result": "< 4.30"}
    ]},
    {"smiles": "CC(=O)c1nc(C(=O)NCCc2ccccc2)cc2c1[nH]c1ccccc12", "values": [
      {"measurement": "pIC50", "setting": "[1]", "result": "< 4.30"},
      {"measurement": "pIC50", "setting": "[2]", "result": "< 4.30"},
      {"measurement": "pIC50", "setting": "[3]", "result": "< 4.30"},
      {"measurement": "pIC50", "setting": "[4]", "result": "< 4.30"},
      {"measurement": "pIC50", "setting": "[5]", "result": "< 4.30"},
      {"measurement": "pIC50", "setting": "[9]", "result": 5.47},
      {"measurement": "pIC50", "setting": "[6]", "result": "< 4.30"},
      {"measurement": "pIC50", "setting": "[7]", "result": "< 4.30"},
      {"measurement": "pIC50", "setting": "[10]", "result": 5.51},
      {"measurement": "pIC50", "setting": "[8]", "result": "< 4.30"}
    ]},
    {"smiles": "C=CC(C)(C)c1ccc2c3c(c[nH]c13)C[C@@H](CO)NC(=O)[C@H]([C@@H](C)CC)N2", "values": [
      {"measurement": "pIC50", "setting": "[1]", "result": "< 4.30"},
      {"measurement": "pIC50", "setting": "[2]", "result": "< 4.30"},
      {"measurement": "pIC50", "setting": "[3]", "result": "< 4.30"},
      {"measurement": "pIC50", "setting": "[4]", "result": "< 4.30"},
      {"measurement": "pIC50", "setting": "[5]", "result": "< 4.30"},
      {"measurement": "pIC50", "setting": "[9]", "result": 4.73},
      {"measurement": "pIC50", "setting": "[6]", "result": "< 4.30"},
      {"measurement": "pIC50", "setting": "[7]", "result": "< 4.30"},
      {"measurement": "pIC50", "setting": "[10]", "result": 4.68},
      {"measurement": "pIC50", "setting": "[8]", "result": "< 4.30"}
    ]},
    {"smiles": "C=CC(C)(C)c1ccc2c3c(c[nH]c13)C[C@@H](CO[C@@H]1O[C@@H](CO)[C@H](O)[C@@H](O)[C@@H]1O)NC(=O)[C@H]([C@@H](C)CC)N2C", "values": [
      {"measurement": "pIC50", "setting": "[1]", "result": "< 4.30"},
      {"measurement": "pIC50", "setting": "[2]", "result": "< 4.30"},
      {"measurement": "pIC50", "setting": "[3]", "result": "< 4.30"},
      {"measurement": "pIC50", "setting": "[4]", "result": "< 4.30"},
      {"measurement": "pIC50", "setting": "[5]", "result": "< 4.30"},
      {"measurement": "pIC50", "setting": "[9]", "result": 5.30},
      {"measurement": "pIC50", "setting": "[6]", "result": "< 4.30"},
      {"measurement": "pIC50", "setting": "[7]", "result": "< 4.30"},
      {"measurement": "pIC50", "setting": "[10]", "result": 4.98},
      {"measurement": "pIC50", "setting": "[8]", "result": "< 4.30"}
    ]},
    {"smiles": "COc1ccc(CCNC(=O)c2cc3c([nH]c4ccccc43)c(C(C)=O)n2)cc1", "note": "[MARINACARBOLINE A]", "values": [
      {"measurement": "pIC50", "setting": "[1]", "result": "< 4.30"},
      {"measurement": "pIC50", "setting": "[2]", "result": "< 4.30"},
      {"measurement": "pIC50", "setting": "[3]", "result": "< 4.30"},
      {"measurement": "pIC50", "setting": "[4]", "result": "< 4.30"},
      {"measurement": "pIC50", "setting": "[5]", "result": "< 4.30"},
      {"measurement": "pIC50", "setting": "[9]", "result": 5.72},
      {"measurement": "pIC50", "setting": "[6]", "result": "< 4.30"},
      {"measurement": "pIC50", "setting": "[7]", "result": "< 4.30"},
      {"measurement": "pIC50", "setting": "[10]", "result": 4.44},
      {"measurement": "pIC50", "setting": "[8]", "result": "< 4.30"}
    ]},
    {"smiles": "CC(=O)c1nc(C(=O)NCCc2c[nH]c3ccccc23)cc2c1[nH]c1ccccc12", "note": "[MARINACARBOLINE D]", "values": [
      {"measurement": "pIC50", "setting": "[1]", "result": "< 4.30"},
      {"measurement": "pIC50", "setting": "[2]", "result": "< 4.30"},
      {"measurement": "pIC50", "setting": "[3]", "result": "< 4.30"},
      {"measurement": "pIC50", "setting": "[4]", "result": "< 4.30"},
      {"measurement": "pIC50", "setting": "[5]", "result": "< 4.30"},
      {"measurement": "pIC50", "setting": "[9]", "result": 5.44},
      {"measurement": "pIC50", "setting": "[6]", "result": "< 4.30"},
      {"measurement": "pIC50", "setting": "[7]", "result": "< 4.30"},
      {"measurement": "pIC50", "setting": "[10]", "result": 5.27},
      {"measurement": "pIC50", "setting": "[8]", "result": "< 4.30"}
    ]},
    {"smiles": "C=CC(C)(C)c1ccc2c3c(c[nH]c13)C[C@@H](CO)NC(=O)[C@H]([C@@H](C)CC)N2C", "note": "[METHYLPENDOLMYCIN]", "values": [
      {"measurement": "pIC50", "setting": "[1]", "result": "< 4.30"},
      {"measurement": "pIC50", "setting": "[2]", "result": "< 4.30"},
      {"measurement": "pIC50", "setting": "[3]", "result": "< 4.30"},
      {"measurement": "pIC50", "setting": "[4]", "result": "< 4.30"},
      {"measurement": "pIC50", "setting": "[5]", "result": "< 4.30"},
      {"measurement": "pIC50", "setting": "[6]", "result": "< 4.30"},
      {"measurement": "pIC50", "setting": "[7]", "result": "< 4.30"},
      {"measurement": "pIC50", "setting": "[8]", "result": "< 4.30"}
    ]},
    {"smiles": "C=CC(C)(C)c1ccc2c3c(c[nH]c13)C[C@@H](CO)NC(=O)[C@H](C(C)C)N2C", "note": "[PENDOLMYCIN]", "values": [
      {"measurement": "pIC50", "setting": "[1]", "result": "< 4.30"},
      {"measurement": "pIC50", "setting": "[2]", "result": "< 4.30"},
      {"measurement": "pIC50", "setting": "[3]", "result": "< 4.30"},
      {"measurement": "pIC50", "setting": "[4]", "result": "< 4.30"},
      {"measurement": "pIC50", "setting": "[5]", "result": "< 4.30"},
      {"measurement": "pIC50", "setting": "[6]", "result": "< 4.30"},
      {"measurement": "pIC50", "setting": "[7]", "result": "< 4.30"},
      {"measurement": "pIC50", "setting": "[8]", "result": "< 4.30"}
    ]}
  ]
}
